Screening results (PubChem BioAssay)
Many of the other results were omitted from the sample, so hits are more common in it than they were.
Tcruzi prolif: T. cruzi intracellular proliferation inhibitors, primary screen, cell-based, beta-gal Tulahuen parasites, NIH3T3 host, luminescence; inhibition, % at 8.34 µM; T. cruzi beta-gal in NIH3T3, GalScreen luminescence, 90 h; actives 5.9% (n = 77,000);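 active = mean inhibition above about 93%, with at least 55% of replicates each passing it, limit read from the data, passing the limit was not always enough; inconclusive = only one of those two conditions holds; inactive = neither condition holds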
KDM4C inh: inhibitors of GASC-1 (KDM4C) histone demethylase, primary screen, biochemical, single concentration HTS | GST-KDM4C 2-372, H3K9me3 peptide, LANCE TR-FRET | inhibition, % at 12.5 µM | AID 720574, 2013 | Lysine-specific demethylase 4C (Homo sapiens), Q9H3R0 | actives 0.15% (n = 96,000);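 active = mean replicate inhibition above about 25%, with at least 55% of replicates also reaching it, limit read from the data, passing the limit was not always enough; inconclusive = only one of those two conditions met; inactive = neither condition met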
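Test system – GST-tagged GASC-1 (JMJD2C) catalytic fragment, aa 2-372 · Medium – HEPES buffer, pH 7.5, plus ascorbate · Reagent – H3K9me3 peptide with Fe(II)/2OG · Compound – one test concentration per compound · Timing – 30 min reaction, 60 min detection, RT · Technique – TR-FRET with Eu antibody and ULight streptavidin, EDTA stop · Read-out basis – inhibition from TR-FRET ratio decrease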
IDH1 mut inh: inhibitors of IDH1 R132H reductase, primary screen, biochemical, plate reader, single point; Isocitrate dehydrogenase [NADP] cytoplasmic (Homo sapiens), O75874; diaphorase/resazurin fluorescence, 60 min; inhibition, % at 10 µM; actives 0.18% (n = 70,000); AID 624101, 2012; in the data active = inhibition above about 34%; inconclusive = no clear call, values can overlap the other calls; inactive = below about 11%;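 note: 0% = DMSO and 100% = no enzyme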
Target sequence (O75874 whole entry R132H): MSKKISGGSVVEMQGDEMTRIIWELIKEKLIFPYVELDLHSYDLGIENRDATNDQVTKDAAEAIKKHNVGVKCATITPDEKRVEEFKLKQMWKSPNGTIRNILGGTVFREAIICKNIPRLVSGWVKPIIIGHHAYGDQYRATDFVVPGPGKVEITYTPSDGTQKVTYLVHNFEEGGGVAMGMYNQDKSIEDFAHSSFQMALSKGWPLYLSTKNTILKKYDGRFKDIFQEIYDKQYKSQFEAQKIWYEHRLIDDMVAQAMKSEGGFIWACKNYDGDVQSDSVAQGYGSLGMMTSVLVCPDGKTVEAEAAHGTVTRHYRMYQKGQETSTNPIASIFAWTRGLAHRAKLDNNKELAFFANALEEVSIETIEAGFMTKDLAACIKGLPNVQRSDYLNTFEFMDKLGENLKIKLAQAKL
Starred values were filed as active, the others as inactive; ? = inconclusive; / = no result given.

SMILES | Tcruzi prolif | KDM4C inh | IDH1 mut inh
O=C(C[C@@H]1CC[C@@H]2[C@H](COC[C@@H](O)CN2Cc2cc(F)ccc2F)O1)N[C@H]1CCN(Cc2ccccc2)C1 | 94.7 | 0.1 | /
O=S(=O)(c1ccc(F)cc1)N1CCCCN2[C@H](C1)[C@@H](c1ccc(C#CC3CCCC3)cc1)[C@@H]2CO | 80.4 | / | /
Cc1cc(-c2ccc(N=Nc3cc(S(=O)(=O)O)c4ccccc4c3N)c(C)c2)ccc1N=Nc1cc(S(=O)(=O)O)c2ccccc2c1N | / | / | 42.6*
C[C@@H]1CCCCO[C@H](CN(C)Cc2ccc(C(F)(F)F)cc2)[C@@H](C)CN([C@@H](C)CO)C(=O)c2cc(NC(=O)Nc3ccc(C(F)(F)F)cc3)ccc2O1 | 82.9 | -0.4 | /
C[C@H](O)C#Cc1cnc2c(c1)C(=O)N([C@@H](C)CO)C[C@H](C)[C@H](CN(C)C(=O)Nc1ccc(C(F)(F)F)cc1)O2 | / | -0.2 | -4.3
C[C@H]1CN([C@@H](C)CO)S(=O)(=O)c2ccc(/C=C/c3ccccc3)cc2O[C@@H]1CN(C)C(=O)c1ccccc1 | 125.1* | -5.4 | 0.2
CCCNC(=O)N1[C@H](CO)[C@@H](c2ccccc2)[C@H]1CNC(=O)c1ccccc1 | 47.9 | -6.4 | /
CN1C(=O)c2ccccc2C(C(=O)NCc2ccco2)C1c1cn(C)c2ccccc12 (stereo unspecified) | / | / | 1.3
C[C@@H]1CCCCO[C@@H](CN(C)C(=O)Nc2ccc(C(F)(F)F)cc2)[C@H](C)CN([C@@H](C)CO)C(=O)c2cc(NC(=O)Nc3ccc4c(c3)OCO4)ccc2O1 | 112.2* | -2.2 | 2.7
O/N=C/c1ccc(Cl)s1 | / | / | 0.3
O=S(=O)(c1cccs1)N1CCCCN2[C@H](CO)[C@H](c3ccc(-c4ccccc4)cc3)[C@H]2C1 | 87.9 | -0.5 | /
N#Cc1cccc(-c2ccc([C@H]3[C@@H](CO)N4CCCCN(C(=O)Nc5ccc(F)cc5)C[C@H]34)cc2)c1 | 83.5 | 0.5 | /
CCOC(=O)c1ccc(NC(=O)C2C3CCC(C3=C(C)C)C2C(=O)O)cc1 (stereo unspecified) | / | / | -0.7
COC(=O)C[C@H]1C[C@H]2c3cc(N(C)C)ccc3O[C@H]2[C@H](CO)O1 | -35.6 | 43.4* | -18.3
COc1ccc2ccccc2c1C=C1C(=O)OC2(CCCC2)OC1=O | / | / | 0.6
CC(=O)Nc1ccc(S(=O)(=O)NCc2ccc3[nH]c4c(c3c2)CCCC4)cc1 | / | / | 0.8
CC(Oc1ccc(F)cc1)C(=O)Nc1sc2c(c1C(N)=O)CCCC2 (stereo unspecified) | / | / | 0.8
C=C1[C@@H]2CC[C@H]3[C@@]4(C)C(C[C@H](OC(=O)[C@]5(C)O[C@@H]5C)[C@]3(C2)[C@@H]1OC(C)=O)[C@](C)(C(=O)OC)CC[C@H]4OC(C)=O (stereo partly specified) | / | / | 0.8
Cc1cc(N(CC(=O)Nc2cc(C(F)(F)F)ccc2Cl)S(C)(=O)=O)ccc1Br | / | / | 0.0
Cc1cccc(CSc2nc3c(c(=O)[nH]2)C(C(C)C)C2=C(CC(C)(C)CC2=O)N3)c1 (stereo unspecified) | / | / | 1.6
COC(=O)c1csc(S(=O)(=O)N=S(C)(=O)c2cccs2)c1OC (stereo unspecified) | / | / | -1.2
C[C@@H]1CN([C@H](C)CO)C(=O)c2cccc(NC(=O)c3nc4ccccc4s3)c2O[C@@H]1CN(C)Cc1ccc(C(=O)Nc2ccccc2N)cc1 | 90.4 | -1.3 | 0.0
NC(=O)C1(N2CCCCC2)CCN(CC(=O)Nc2ccc(Cl)cc2)CC1 | / | / | 0.5
O=S(=O)(N[C@H]1CC[C@@H](CCn2cc(C3(O)CCCC3)nn2)O[C@@H]1CO)c1ccc(F)cc1 | -52.0 | 35.9* | 8.2
O=C(C[C@H]1CC[C@H](NC(=O)Nc2ccccc2F)[C@@H](CO)O1)NCc1ccc(F)cc1 | / | -1.9 | /
SMILES | Tcruzi prolif | KDM4C inh | IDH1 mut inh
C[C@@H]1CN([C@@H](C)CO)S(=O)(=O)c2ccc(-c3cccnc3)cc2O[C@@H]1CN(C)C(=O)C1CCCCC1 | 69.7 | -2.7 | /
O=C(C1CCOCC1)N1C[C@H]2[C@@H](c3ccccc31)[C@H](CO)N2C(=O)Cc1ccccc1 | 51.7 | 29.4* | /
COc1ccc(NC(=O)N(C)C[C@@H]2Oc3cc(-c4ccncc4)ccc3S(=O)(=O)N([C@H](C)CO)C[C@@H]2C)cc1 | 17.0 | 36.9* | 71.3*
COc1ccc2c(c1)c(CC(=O)OCc1ccccn1)c(C)n2C(=O)c1ccc(Cl)cc1 | / | / | 1.2
Cc1ccccc1-c1nc(C#N)c(NCCN2CCOCC2)o1 | / | / | 0.0
COc1ccc(C(=O)Nc2ccccc2C(=O)OCc2cccc([N+](=O)[O-])c2)cc1 | / | / | -0.1
C/C=C/c1ccc2c(c1)O[C@@H](CN(C)CCC)[C@@H](C)CN([C@H](C)CO)S2(=O)=O | -25.4 | 37.9* | 52.8*
CCNC[C@H]1[C@H](c2ccc(C3=CCCCC3)cc2)[C@@H](CO)N1C(=O)NC(C)C | 70.9 | 1.4 | /
COCc1cn(CC[C@H]2CC[C@H](NC(=O)Nc3ccc(OC)cc3)[C@H](CO)O2)nn1 | 13.3 | 89.4* | 89.3*
O=C(Nc1ccc(-c2ccccc2)cc1)[C@H]1[C@H](CO)[C@H]2Cn3c(cccc3=O)[C@@H]1N2Cc1ccncc1 | -37.4 | -2.5 | /
C[C@@H]1CN([C@@H](C)CO)C(=O)Cc2cc(NC(=O)NC3CCCCC3)ccc2O[C@H]1CN(C)Cc1ccncc1 | 49.2 | -0.4 | 46.6*
O=C(CN1CCOCC1)N[C@@H]1CC[C@H](CCNC(=O)Nc2cc(F)ccc2F)O[C@H]1CO | -18.9 | 31.1* | 11.6
CCNC(=O)[C@@H]1[C@@H](CO)[C@@H]2Cn3c(ccc(-c4cccnc4)c3=O)[C@@H]2N1Cc1ccccc1 | -1.4 | 5.0 | /
Cc1noc(C)c1S(=O)(=O)N(C)C[C@H]1OCCCC[C@H](C)Oc2ccc(NC(=O)Nc3ccc(F)cc3)cc2C(=O)N([C@H](C)CO)C[C@@H]1C | 91.6 | 1.3 | 1.0
O=S(c1ccccc1)c1ccc2nnnn2n1 (stereo unspecified) | / | / | 62.4*
C[C@H]1CN([C@@H](C)CO)S(=O)(=O)c2ccc(C#CC3CCCC3)cc2O[C@H]1CN(C)C | -62.1 | 1.0 | -0.3
C[C@@H]1CN([C@@H](C)CO)C(=O)c2cccc(NC(=O)c3ccncc3)c2O[C@H]1CN(C)Cc1ccncc1 | 61.1 | -2.4 | 0.1
CS(=O)(=O)N(CC(=O)NC1CCCCCC1)c1ccc(I)cc1 | / | / | -0.1
O=S(=O)(N[C@H]1CC[C@H](CCn2cc(Cc3ccccc3)nn2)O[C@H]1CO)c1ccccc1F | 1.2 | 34.1* | 0.6
COc1cccc(C#Cc2ccc3c(c2)O[C@H](CN(C)C(=O)c2ccccn2)[C@H](C)CN([C@@H](C)CO)S3(=O)=O)c1 | 115.8* | 0.6 | /
CO[C@@H]1CN(C)C(=O)c2cc(NC(=O)C3CC3)ccc2OC[C@H](C)N(Cc2cc(F)ccc2F)C[C@@H]1C | 61.1 | 1.0 | 0.1
COc1ccccc1S(=O)(=O)N[C@H]1CC[C@H](CCNC(=O)C2CCCC2)O[C@H]1CO | / | 50.1* | ?
COc1ccc(S(=O)(=O)N(C)C[C@@H]2OCCCC[C@@H](C)Oc3ccc(NS(=O)(=O)c4ccc(C)cc4)cc3C(=O)N([C@@H](C)CO)C[C@H]2C)cc1 | 101.6* | -0.2 | /
O=C(Nc1ccc2c(c1)[C@H]1C[C@H](CC(=O)N3CCOCC3)O[C@H](CO)[C@H]1O2)C1CCC1 | 8.1 | 0.4 | 0.8
